Compound activity as filed in PubChem BioAssay.
p97 ATPase inh = inhibitors of human p97 ATPase, primary screen, biochemical. Transitional endoplasmic reticulum ATPase (Homo sapiens), P55072. recombinant p97 ATPase, Kinase-Glo ATP luminescence, 3 h. inhibition, % at 8 µM. actives 0.42% (n = 220,000). AID 1481, 2009; in the data active means inhibition above about 15%
Target sequence (P55072 whole entry, looked up): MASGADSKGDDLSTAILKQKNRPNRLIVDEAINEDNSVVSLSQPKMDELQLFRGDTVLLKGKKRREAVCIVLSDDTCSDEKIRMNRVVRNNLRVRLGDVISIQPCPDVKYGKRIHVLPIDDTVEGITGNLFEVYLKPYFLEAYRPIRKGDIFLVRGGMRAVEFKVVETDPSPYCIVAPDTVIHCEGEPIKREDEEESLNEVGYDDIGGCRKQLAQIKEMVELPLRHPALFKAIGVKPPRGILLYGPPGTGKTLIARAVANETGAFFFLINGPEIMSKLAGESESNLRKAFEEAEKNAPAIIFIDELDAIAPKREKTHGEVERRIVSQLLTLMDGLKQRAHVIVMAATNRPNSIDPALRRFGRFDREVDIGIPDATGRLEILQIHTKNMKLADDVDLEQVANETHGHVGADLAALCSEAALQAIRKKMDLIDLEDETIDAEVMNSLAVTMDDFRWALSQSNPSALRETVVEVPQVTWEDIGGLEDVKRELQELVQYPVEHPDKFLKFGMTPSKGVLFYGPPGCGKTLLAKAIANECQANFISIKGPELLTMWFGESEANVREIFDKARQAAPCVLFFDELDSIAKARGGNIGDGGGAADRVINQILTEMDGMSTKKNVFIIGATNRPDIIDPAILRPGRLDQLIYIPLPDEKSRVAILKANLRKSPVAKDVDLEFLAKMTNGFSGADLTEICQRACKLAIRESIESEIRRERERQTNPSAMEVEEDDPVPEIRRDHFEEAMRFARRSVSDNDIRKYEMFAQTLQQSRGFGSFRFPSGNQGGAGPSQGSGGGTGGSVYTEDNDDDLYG
PfM18AAP inh = PfM18AAP inhibitors, malaria aminopeptidase, primary screen, biochemical, QFRET, recombinant enzyme | actives 1.2% (n = 290,000) | H-Glu-NHMec fluorogenic cleavage | inhibition, % at 7.35 µM | M18 aspartyl aminopeptidase (Plasmodium falciparum 3D7) | AID 1822, 2009;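 active means inhibition above the campaign mean inhibition over all tested compounds plus 3 SD, cut at about 28% in these data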
NS3 helicase inh = inhibitors of HCV NS3 helicase, primary screen, biochemical, Cy5 molecular beacon fluorescence; Hepatitis C virus NS3 helicase; NS3 helicase DNA unwinding; inhibition, % at 10.9 µM; actives 0.56% (n = 290,000); AID 1800, 2009;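 active means inhibition above the mean of all tested compounds plus 3 SD, set per campaign, cut at about 35% in these data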
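Control set: DMSO versus 110 µM thioflavine S; Material: NS3 helicase fragment of HCV; Measured by: Cy5 fluorescence at 0 and 60 min, beacon hairpin quenching; Read-out basis: percent inhibition from t60/t0 fluorescence ratio; Times: reaction time 60 min, 25 °C; Repeats: single replicate; Compound dosing: single dose, 10.9 µM nominal final, DMSO 0.8% final.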
XBP1 UPR activ = activators of adaptive XBP1 UPR arm, primary screen, cell-based, CHO-XBP1 luciferase reporter, luminescence, uHTS. IRE1-XBP1 UPR activation; percent of tunicamycin response, DMSO as zero. activation, % at 20 µM. actives 0.33% (n = 330,000);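 active means versus positive control, 20 µM dose yields 30% or more activation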
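Material: CHO-XBP1 cells stably carrying IRE1-XBP1-driven luciferase reporter | Medium: F12 with 10% serum | Compound dosing: 20 µM single concentration, DMSO 1% | Incubation: Overnight seeding at 37 °C, 6 h compound treatment at 37 °C | Detection: Steady-Glo luminescence read | Read-out basis: % activation of reporter signal versus tunicamycin and DMSO controls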
CHOP inhibitor = inhibitors of CHOP promoter induction, primary screen, cell-based, unfolded protein response, luciferase reporter | AID 2732, 2010 | CHO-K1 CHOP-promoter luciferase, tunicamycin-induced, 15-18 h | actives 3.8% (n = 220,000) | inhibition, % at 10 µM;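 active means compounds that reduced the stress-induced luciferase reporter signal by more than about 70% of percent inhibition, limit read from the data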
UPR CHOP act = activators of apoptotic CHOP UPR arm, primary screen, cell-based, CHO-CHOP luciferase reporter, luminescence, uHTS | UPR activation; percent of tunicamycin response over DMSO baseline | actives 0.34% (n = 330,000) | activation, % at 10 µM;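 active means at 10 µM dose, activation of 40% or more, normalized to positive control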
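Assay system: CHO-CHOP cells, stable luciferase reporter of PERK-eIF2a-CHOP signalling / Buffer or medium: F12 plus 10% serum / Compound dosing: one dose, 10 µM in 0.5% DMSO / Times: 6 h compound treatment, 37 °C / Technique: luciferase luminescence / Read-out: % reporter activation, DMSO baseline versus tunicamycin full activation / Benchmarks: tunicamycin and DMSO controls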
UPR CHOP confirm = activators of apoptotic CHOP UPR arm, confirmation, cell-based, CHO-CHOP luciferase reporter, single concentration; shares compounds with UPR CHOP act; CHO-CHOP cells, CHOP-luciferase reporter luminescence; percent of tunicamycin response, DMSO as zero; activation, % at 10 µM; actives 64% (n = 1,000); in the data active means activation above about 33%
UPR XBP1 confirm = IRE1-XBP1 UPR arm activators, confirmation, cell-based, CHO-XBP1 luciferase reporter, luminescence, single concentration; activation, % at 20 µM; shares compounds with XBP1 UPR activ; actives 63% (n = 1,000);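 active means reporter signal at least 30% of the positive control's activation in two or more of four replicate wells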
Large screens that a line does not name were inactive (follow-up assays come after a bar, where shown). An excerpt weighted towards active compounds, which were near 4.5% of everything screened.

N#C/C(=C\c1ccco1)C(=O)NCc1ccccc1	none
Cc1ccc(/C=C/C(=O)c2c(C)nc3ccccn23)cc1	none
CC(C)(C)c1ccc(C(=O)O)c(C(=O)c2ccc(C(=O)O)cc2)c1	none
C#CCn1c(=NC(=O)c2ccc(S(=O)(=O)N3CCc4ccccc4C3)cc2)sc2cc(S(N)(=O)=O)ccc21	XBP1 UPR activ 58, CHOP inhibitor 110, UPR CHOP act 82 | UPR CHOP confirm inactive | UPR XBP1 confirm 83
CCOc1ccc(CCNC(=O)c2sc3nc4n(c(=O)c3c2C)CCC4)cc1	none (no result: p97 ATPase inh, CHOP inhibitor)
FC(F)(F)c1nnc2c(Sc3ccccc3)nc3ccc(Cl)cc3n12	XBP1 UPR activ 115, UPR CHOP act 233 | UPR CHOP confirm 152 | UPR XBP1 confirm 124
COC(=O)Cn1c(O)c(N=NC(=O)CNC(=O)c2ccncc2)c2ccccc21	none (no result: p97 ATPase inh, CHOP inhibitor)
Cc1[nH]n(C(N)=S)c(=O)c1N=Nc1cccc([N+](=O)[O-])c1C	none (no result: p97 ATPase inh, CHOP inhibitor)
O=C(COc1ccc(/C=N/NC(=O)c2cc3ccccc3o2)cc1Br)Nc1ccccc1	XBP1 UPR activ 107, UPR CHOP act 275 | UPR CHOP confirm 58 | UPR XBP1 confirm 45
Cc1ccc(S(=O)(=O)Nc2ccc(F)cc2)cc1C(=O)N1CCOCC1	none (no result: p97 ATPase inh, PfM18AAP inh, NS3 helicase inh, CHOP inhibitor)
CCOC(=O)N1CCN(S(=O)(=O)c2ccc(C(=O)Nc3nc4c(s3)CC(C)CC4)cc2)CC1 (centres undefined)	XBP1 UPR activ 62, CHOP inhibitor 93, UPR CHOP act 64 | UPR CHOP confirm 96 | UPR XBP1 confirm 116
CCOc1ccc(NC(=O)c2c(N)n(C)c(=O)[nH]c2=O)cc1	none (no result: p97 ATPase inh, PfM18AAP inh, NS3 helicase inh, CHOP inhibitor)
CN(C)CCNC(=O)c1c(CSc2ccc(Cl)cc2)noc1C(=O)NCc1ccccc1	none (no result: p97 ATPase inh, PfM18AAP inh, NS3 helicase inh, CHOP inhibitor)
CC(C)(C)c1ccc(OCC(O)CNC(=O)c2ccccc2C(=O)O)cc1 (centres undefined)	none (no result: CHOP inhibitor)
COc1ccc2nc(/C(C#N)=C\c3ccc(Oc4ccc([N+](=O)[O-])cn4)cc3)[nH]c2c1	XBP1 UPR activ 182, CHOP inhibitor 71, UPR CHOP act 98 | UPR CHOP confirm inactive | UPR XBP1 confirm 37
CCc1ccc(NC(=O)COc2ccc(/C=C(/C#N)c3nc4ccccc4[nH]3)cc2OC)cc1	XBP1 UPR activ 192, CHOP inhibitor 87, UPR CHOP act 172 | UPR CHOP confirm inactive | UPR XBP1 confirm inactive
NS(=O)(=O)c1ccc(N/N=C/c2cn(-c3ccccc3)nc2-c2ccccc2)c([N+](=O)[O-])c1	XBP1 UPR activ 78, UPR CHOP act 104 | UPR CHOP confirm inactive | UPR XBP1 confirm 75
Cc1[nH][nH]c(=O)c1C(c1c(C)[nH][nH]c1=O)c1cn(C)c2ccccc12	none (no result: XBP1 UPR activ, UPR CHOP act)
O=c1[nH]c(-c2ccc(-c3cccc(Cl)c3)o2)nc2ccccc12	XBP1 UPR activ 92, UPR CHOP act 74 (no result: p97 ATPase inh, PfM18AAP inh, NS3 helicase inh, CHOP inhibitor) | UPR CHOP confirm 105 | UPR XBP1 confirm 176
O=[N+]([O-])c1ccc(Cl)c(-c2ccc(/C=N/c3c(-c4ccco4)nc4ccccn34)o2)c1	XBP1 UPR activ 90, UPR CHOP act 74 | UPR CHOP confirm inactive | UPR XBP1 confirm 95
Cc1ccc(C(C[N+](=O)[O-])n2nc(C)cc2C)cc1 (centres undefined)	XBP1 UPR activ 55, UPR CHOP act 57 | UPR CHOP confirm 83 | UPR XBP1 confirm inactive
O=C(NN1C(=O)/C(=C/c2ccc(O)c(O)c2)SC1=S)c1ccccc1	PfM18AAP inh 65, XBP1 UPR activ 59, UPR CHOP act 43 (no result: p97 ATPase inh, CHOP inhibitor) | UPR CHOP confirm inactive | UPR XBP1 confirm 57
Cc1cc(NC(=O)c2ccccc2F)n(-c2nc3ccccc3[nH]2)n1	none
Cc1ccccc1NC(=O)c1ccc(N/N=C/c2ccccc2O)c([N+](=O)[O-])c1	XBP1 UPR activ 45, UPR CHOP act 48 | UPR CHOP confirm 71 | UPR XBP1 confirm 71
O=C(Nc1nc(-c2ccc(F)c(F)c2)cs1)Nc1ccc(F)cc1F	XBP1 UPR activ 74, UPR CHOP act 47 (no result: p97 ATPase inh, CHOP inhibitor) | UPR CHOP confirm 53 | UPR XBP1 confirm 123
COc1cc([C@H]2c3[nH]c4ccccc4c3C[C@H]3C(=O)N4[C@@H](c5cc(OC)c(OC)c(OC)c5)c5[nH]c6ccccc6c5C[C@H]4C(=O)N23)cc(OC)c1OC	XBP1 UPR activ 153, CHOP inhibitor 96, UPR CHOP act 88 | UPR CHOP confirm 109 | UPR XBP1 confirm 118
O=C(Nc1cccc(F)c1)OC(CN1CCCCC1)C(F)(F)F (centres undefined)	none
N=c1c(-c2nc3ccccc3[nH]2)cc(C(=O)c2ccco2)nn1-c1ccccc1	XBP1 UPR activ 33, UPR CHOP act 153 | UPR CHOP confirm 148 | UPR XBP1 confirm inactive
C/C(=N\Nc1ncnc2sc(C)c(C)c12)c1ccccn1	XBP1 UPR activ 97, UPR CHOP act 97 (no result: p97 ATPase inh, CHOP inhibitor) | UPR CHOP confirm 88 | UPR XBP1 confirm 122
O=C(c1cnn2c(C(F)(F)F)cc(-c3ccccc3)nc12)N1CCCCC1c1cccnc1 (centres undefined)	none
Cc1ccc(NC(=O)c2ccc(N/N=C/c3cccc(O)c3)c([N+](=O)[O-])c2)cc1	XBP1 UPR activ 51, UPR CHOP act 63 | UPR CHOP confirm 52 | UPR XBP1 confirm 39
Oc1cc(-c2cccnc2)cc2cccnc12	XBP1 UPR activ 46, UPR CHOP act 96 (no result: p97 ATPase inh, PfM18AAP inh, NS3 helicase inh, CHOP inhibitor) | UPR CHOP confirm 74 | UPR XBP1 confirm 34
COc1ccc(-c2csc3nc(-c4ccc(C)cc4)oc(=O)c23)cc1OC	XBP1 UPR activ 59, UPR CHOP act 57 | UPR CHOP confirm inactive | UPR XBP1 confirm 42
Brc1ccc(-c2ccc(/C=N/Nc3nncc(-c4ccccc4)n3)o2)cc1	XBP1 UPR activ 91, UPR CHOP act 59 | UPR CHOP confirm 62 | UPR XBP1 confirm 128
C[C@H](CO)N1C[C@H](C)[C@@H](CN(C)S(=O)(=O)c2ccccc2)Oc2ccc(NC(=O)CCC(F)(F)F)cc2C1=O	none (no result: p97 ATPase inh, PfM18AAP inh, NS3 helicase inh, CHOP inhibitor)
O=C1CCc2cc(NS(=O)(=O)c3ccccc3)cc3c2N1CC3	none (no result: p97 ATPase inh, PfM18AAP inh, NS3 helicase inh, CHOP inhibitor)
